In brackets after ≈: the same amount, converted by molar mass.
How the values were obtained:
[1] = Inhibition of Mycobacterium tuberculosis KARI expressed in Escherichia coli BL21 using 2-acetolactate as substrate in presence of NADPH by spectrophotometric analysis
[2] = Inhibition of Escherichia coli KARI using acetolactate as substrate assessed as slow and tight binding by measuring initial inhibition constant in presence of NADPH by spectrophotometric analysis
[3] = Inhibition of Escherichia coli KARI using acetolactate as substrate assessed as slow and tight binding by measuring steady-state inhibition constant in presence of NADPH by spectrophotometric analysis
[4] = Inhibition of Mycobacterium tuberculosis KARI using 2-acetolactate as substrate preincubated for 30 mins in presence of Mg2+ and NADPH followed by substrate addition by Morrison's equation analysis
Summary of the method: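 0.27 μM MtKARI preincubated 30 min at 25 °C with inhibitor, 50 μM NADPH and 50 mM Mg²⁺ in 0.1 M Tris-HCl pH 8. Reaction started with 200 μM 2-acetolactate, and A340 decrease followed for 5 min. Compounds above 80% inhibition at 100 μM were retested at 1 nM−100 μM. Ki from Morrison equation fit.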

[5] = test system: Mycobacterium tuberculosis; assay: Antimycobacterial activity against Mycobacterium tuberculosis H37Rv assessed as reduction in bacterial growth incubated for 5 days by resazurin dye based assay; format: functional; settings: 120 h, time 5 day
Summary of the method: (§1)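 REMA in defined minimal medium (KH2PO4, Na2HPO4, L-asparagine, ferric ammonium citrate, MgSO4, CaCl2, ZnSO4, 0.1% glycerol) at 37 °C. Compounds 2-fold serially diluted from 30 μM. Fluorescence (ex 530/em 590 nm) read 24 h after resazurin.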

[6] = Inhibition of Slackia exigua KARI
[7] = test system: Mycobacterium tuberculosis; assay: Potency index, ratio of IC50 for IpOHA to IC50 for test compound for inhibition of Mycobacterium tuberculosis KARI using 2-acetolactate as substrate
[8] = Selectivity ratio of IC50 for Mycobacterium tuberculosis KARI to IC50 for Slackia exigua KARI
RAW264.7 = assay: Cytotoxicity against mouse RAW264.7 cells up to 100 uM incubated for 24 to 48 hrs by MTT assay; format: cell-based; settings: time 24-48 hrs
Summary of the method: (§2)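 Cells grown to 80% confluency, RAW 264.7 and HEK293 in DMEM, SW620 in RPMI, each with 10% FBS and 1 mM nonessential amino acids. Seeded at 2×10⁵ (RAW 264.7), 5×10³ (HEK293) or 2×10³ (SW620) per well and held 24−48 h at 37 °C, 5% CO2. Twofold dilutions added at 1% DMSO final, then overnight incubation. MTT 3 h, DMSO solubilisation, A570.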

SW-620 = assay: Cytotoxicity against human SW-620 cells up to 50 uM incubated for 24 to 48 hrs by MTT assay; format: cell-based; settings: time 24-48 hrs; summary of the method: as §2
[9] = test system: Mycobacterium tuberculosis; assay: Antimycobacterial activity against Mycobacterium tuberculosis H37Ra assessed as reduction in bacterial growth incubated for 5 days in presence of BCAA by resazurin dye based assay; format: functional; settings: 120 h, time 5 day
Summary of the method: (§3)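 REMA as for the unsupplemented assay, but with medium supplemented with 1 mM each of leucine, isoleucine and valine. Defined minimal medium at 37 °C. Log-phase inoculum at final OD 0.001 (H37Ra) or 0.003 (H37Rv). 2-fold dilutions from 30 μM. Resazurin fluorescence (530/590 nm) read after 24 h.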

[10] = Selectivity index, ratio of MIC for antimycobacterial activity against Mycobacterium tuberculosis H37Rv in presence of BCAA to MIC for antimycobacterial activity against Mycobacterium tuberculosis H37Rv in absence of BCAA; format: functional
HEK293 = assay: Cytotoxicity against human HEK293 cells up to 50 uM incubated for 24 to 48 hrs by MTT assay; format: cell-based; settings: time 24-48 hrs; summary of the method: as §2
[11] = test system: Mycobacterium tuberculosis; assay: Antimycobacterial activity against Mycobacterium tuberculosis H37Ra assessed as reduction in bacterial growth incubated for 5 days by resazurin dye based assay; format: functional; settings: 120 h, time 5 day; summary of the method: as §1
[12] = Selectivity ratio of MIC for antimycobacterial activity against Mycobacterium tuberculosis H37Ra in presence of BCAA to MIC for antimycobacterial activity against Mycobacterium tuberculosis H37Ra in absence of BCAA; format: functional
[13] = test system: Mycobacterium tuberculosis; assay: Antimycobacterial activity against Mycobacterium tuberculosis H37Rv assessed as reduction in bacterial growth incubated for 5 days in presence of BCAA by resazurin dye based assay; format: functional; settings: 120 h, time 5 day; summary of the method: as §3

`CC(C)N(O)C(=O)C(=O)O` showed a Ki [1] of 97.7 nM, a Ki [2] of 160 nM and a Ki [3] of 0.09 nM.
For `CCOC(=O)C(=O)N(C1CCCCC1)C1CCCCC1`, the Ki [4] was greater than 20000 nM.
In the case of `CCOC(=O)C(=O)N(O)C(C)CC(C)C` (stereo not drawn), the Ki [4] is reported as 2660 nM.
Compound `CCOC(=O)C(=O)N(O)C1CCNCC1` has a Ki [4] of 3080 nM.
Work on `CCOC(=O)C(=O)NCc1ccccc1` yielded a Ki [4] greater than 20000 nM.
In the case of `COC(=O)CC(=O)N(O)C1CCCC1`, the Ki [4] is reported as greater than 20000 nM.
For `O=C(O)C(=O)N(O)C1CCCC1`, the MIC90 [5] was 219 µM (≈ 37.9 µg/mL), the Ki [6] was 8.5 nM and the Ki [4] was 19.7 nM. The Ratio IC50 [7] was 5.
Work on `O=C(O)C(=O)N(C1CCCCC1)C1CCCCC1` yielded a Ki [4] greater than 20000 nM.
`O=C(O)CC(=O)N(O)C1CCCC1` gave a Ki [4] greater than 20000 nM.
With `CCN(CC)C(=O)C(=O)O` the Ki [4] was greater than 20000 nM.
For `CC(C)CC(C)N(O)C(=O)C(=O)O` (stereo not drawn), the Ki [4] was 660 nM.
In the case of `CC(c1ccccc1)N(O)C(=O)C(=O)O` (stereo not drawn), the Ki [6] is reported as 193 nM, the Ki [4] is reported as 97.7 nM and the Ratio IC50 [8] is reported as 2.
`CCOC(=O)C(=O)N(O)C(C)c1ccccc1` (stereo not drawn) gave a Ki [4] of 152 nM.
For `O=C(O)C(=O)N(O)C1CCCCC1`, the Ki [6] was 8.5 nM, the Ki [4] was 39.6 nM and the Ratio IC50 [8] was 25.
For `CC(C)CNC(=O)C(=O)O`, the Ki [4] was greater than 20000 nM.
In the case of `O=C(O)C(=O)NCc1ccccc1`, the Ki [4] is reported as greater than 20000 nM.
For `CCCCCCCCCCOC(=O)C(=O)N(O)C1CCCC1`, the Activity (RAW264.7) was “Non-Toxic”, the MIC90 [5] was 2.45 µM (≈ 0.768 µg/mL) and the Activity (SW-620) was “Non-Toxic”. The MIC90 [9] was 15.3 µM, the Selectivity ratio [10] was 6 and the Activity (HEK293) was “Non-Toxic”. It also gave an MIC90 [11] of 3.01 µM (≈ 0.943 µg/mL), a Selectivity ratio [12] of 3 and an MIC90 [13] of 15.2 µM.
`CCOC(=O)C(=O)N(O)C1CCN(C(=O)OC(C)(C)C)CC1` gave a Ki [4] greater than 20000 nM.
In the case of `CCOC(=O)C(=O)N(O)C1CCCCC1`, the Ki [4] is reported as 1020 nM.
`CCOC(=O)C(=O)N(CC)CC` showed a Ki [4] greater than 20000 nM.
`CCCCCCCCOC(=O)C(=O)N(O)C1CCCC1` showed an MIC90 [5] of 2.32 µM (≈ 0.662 µg/mL), an MIC90 [9] of 24.9 µM and a Selectivity ratio [10] of 6. The MIC90 [11] was 6.34 µM (≈ 1.81 µg/mL), the Selectivity ratio [12] was 3 and the MIC90 [13] was 18.9 µM.
Work on `CCCCCCCCCCCCCCCCCCOC(=O)C(=O)N(O)C1CCCC1` yielded an MIC90 [11] greater than 30 µM.
In the case of `CCCCCCCCCCCCOC(=O)C(=O)N(O)C1CCCC1`, the MIC90 [5] is reported as 2.97 µM (≈ 1.01 µg/mL), the MIC90 [9] is reported as 14.1 µM and the Selectivity ratio [10] is reported as 6. It also gave an MIC90 [11] of 4.99 µM (≈ 1.7 µg/mL), a Selectivity ratio [12] of 3 and an MIC90 [13] of 17.2 µM.
Work on `CCCCCCOC(=O)C(=O)N(O)C1CCCC1` yielded an MIC90 [11] greater than 30 µM.
Compound `CCOC(=O)C(=O)N(O)C1CCCC1` has a Ki [4] of 32.2 nM.
`CC(C)NC(=O)C(=O)O` showed a Ki [4] greater than 20000 nM.

Reference: ChEMBL document CHEMBL4732165, “Analogues of the Herbicide, N-Hydroxy-N-isopropyloxamate, Inhibit Mycobacterium tuberculosis Ketol-Acid Reductoisomerase and Their Prodrugs Are Promising Anti-TB Drug Leads” (J Med Chem, 2021)
